# Test results taken from ChEMBL document CHEMBL1240415, “Design, synthesis and antimicrobial activities of some new quinoline derivatives carrying 1,2,3-triazole moiety” (2010).
# Test system: Staphylococcus aureus
# Assay: Antibacterial activity against Staphylococcus aureus ATTC 25923 after 3 to 4 days by serial plate dilution method
# Assay type: functional
# Conditions: not given
# How it was run: (§1)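 Serial dilutions in Mueller-Hinton broth in tubes, pH adjusted to 5.0 with phosphate buffer. Inoculated with a standardized bacterial suspension and incubated 16–18 h at 37 °C. MIC is the lowest concentration with no visible growth, tested over 6.25–100 µg/mL. Zones come from an agar well diffusion assay: compounds in DMSO are added to wells in seeded agar, DMSO control, triplicate plates, 37 °C for 3–4 days, inhibition zone diameter in mm.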
row,Structure (SMILES),diameter of the inhibition zone (DIZ) [mm]
1,COc1ccc2nc(C)cc(-n3cc(CN4CCCC4)nn3)c2c1,10
2,COc1ccc2nc(C)cc(-n3cc(CN4CCCCC4)nn3)c2c1,<10
3,COc1ccc2nc(C)cc(-n3cc(CN4CCC(c5ccccc5)CC4)nn3)c2c1,10
4,COc1ccc2nc(C)cc(-n3cc(CN4CCN(C)CC4)nn3)c2c1,16

# Same assay, conditions: Staphylococcus aureus, ATTC 25923
row,Structure (SMILES),MIC [µg/mL]
1,COc1ccc2nc(C)cc(-n3cc(CN4CCCC4)nn3)c2c1,12.5
2,COc1ccc2nc(C)cc(-n3cc(CN4CCCCC4)nn3)c2c1,50
3,COc1ccc2nc(C)cc(-n3cc(CN4CCC(c5ccccc5)CC4)nn3)c2c1,12.5
4,COc1ccc2nc(C)cc(-n3cc(CN4CCN(C)CC4)nn3)c2c1,6.25

# Test system: Escherichia coli
# Assay: Antibacterial activity against Escherichia coli ATTC 25922 after 3 to 4 days by serial plate dilution method
# Assay type: functional
# Conditions: not given
# How it was run: as §1
row,Structure (SMILES),diameter of the inhibition zone (DIZ) [mm]
1,COc1ccc2nc(C)cc(-n3cc(CN4CCCC4)nn3)c2c1,10
2,COc1ccc2nc(C)cc(-n3cc(CN4CCCCC4)nn3)c2c1,10
3,COc1ccc2nc(C)cc(-n3cc(CN4CCC(c5ccccc5)CC4)nn3)c2c1,10
4,COc1ccc2nc(C)cc(-n3cc(CN4CCN(C)CC4)nn3)c2c1,20

# Same assay, conditions: Escherichia coli, ATTC 25922
row,Structure (SMILES),MIC [µg/mL]
1,COc1ccc2nc(C)cc(-n3cc(CN4CCCC4)nn3)c2c1,12.5
2,COc1ccc2nc(C)cc(-n3cc(CN4CCCCC4)nn3)c2c1,12.5
3,COc1ccc2nc(C)cc(-n3cc(CN4CCC(c5ccccc5)CC4)nn3)c2c1,12.5
4,COc1ccc2nc(C)cc(-n3cc(CN4CCN(C)CC4)nn3)c2c1,6.25

# Test system: Pseudomonas aeruginosa
# Assay: Antibacterial activity against Pseudomonas aeruginosa ATCC 27853 after 3 to 4 days by serial plate dilution method
# Assay type: functional
# Conditions: not given
# How it was run: as §1
row,Structure (SMILES),diameter of the inhibition zone (DIZ) [mm]
1,COc1ccc2nc(C)cc(-n3cc(CN4CCCC4)nn3)c2c1,12
2,COc1ccc2nc(C)cc(-n3cc(CN4CCCCC4)nn3)c2c1,<10
3,COc1ccc2nc(C)cc(-n3cc(CN4CCC(c5ccccc5)CC4)nn3)c2c1,12
4,COc1ccc2nc(C)cc(-n3cc(CN4CCN(C)CC4)nn3)c2c1,14

# Same assay, conditions: Pseudomonas aeruginosa, ATCC 27853
row,Structure (SMILES),MIC [µg/mL]
1,COc1ccc2nc(C)cc(-n3cc(CN4CCCC4)nn3)c2c1,12.5
2,COc1ccc2nc(C)cc(-n3cc(CN4CCCCC4)nn3)c2c1,50
3,COc1ccc2nc(C)cc(-n3cc(CN4CCC(c5ccccc5)CC4)nn3)c2c1,12.5
4,COc1ccc2nc(C)cc(-n3cc(CN4CCN(C)CC4)nn3)c2c1,6.25

# Test system: Klebsiella pneumoniae
# Assay: Antibacterial activity against recultured Klebsiella pneumoniae after 3 to 4 days by serial plate dilution method
# Assay type: functional
# Conditions: not given
# How it was run: as §1
row,Structure (SMILES),diameter of the inhibition zone (DIZ) [mm]
1,COc1ccc2nc(C)cc(-n3cc(CN4CCCC4)nn3)c2c1,11
2,COc1ccc2nc(C)cc(-n3cc(CN4CCCCC4)nn3)c2c1,<10
3,COc1ccc2nc(C)cc(-n3cc(CN4CCC(c5ccccc5)CC4)nn3)c2c1,11
4,COc1ccc2nc(C)cc(-n3cc(CN4CCN(C)CC4)nn3)c2c1,14

# Same assay, conditions: Klebsiella pneumoniae
row,Structure (SMILES),MIC [µg/mL]
1,COc1ccc2nc(C)cc(-n3cc(CN4CCCC4)nn3)c2c1,12.5
2,COc1ccc2nc(C)cc(-n3cc(CN4CCCCC4)nn3)c2c1,50
3,COc1ccc2nc(C)cc(-n3cc(CN4CCC(c5ccccc5)CC4)nn3)c2c1,12.5
4,COc1ccc2nc(C)cc(-n3cc(CN4CCN(C)CC4)nn3)c2c1,6.25

# Test system: Streptococcus pyogenes
# Assay: Antibacterial activity against Streptococcus pyogenes after 3 to 4 days by serial plate dilution method
# Assay type: functional
# Conditions: not given
# How it was run: as §1
row,Structure (SMILES),diameter of the inhibition zone (DIZ) [mm]
1,COc1ccc2nc(C)cc(-n3cc(CN4CCCC4)nn3)c2c1,11
2,COc1ccc2nc(C)cc(-n3cc(CN4CCCCC4)nn3)c2c1,10
3,COc1ccc2nc(C)cc(-n3cc(CN4CCC(c5ccccc5)CC4)nn3)c2c1,11
4,COc1ccc2nc(C)cc(-n3cc(CN4CCN(C)CC4)nn3)c2c1,16

# Same assay, conditions: Streptococcus pyogenes
row,Structure (SMILES),MIC [µg/mL]
1,COc1ccc2nc(C)cc(-n3cc(CN4CCCC4)nn3)c2c1,12.5
2,COc1ccc2nc(C)cc(-n3cc(CN4CCCCC4)nn3)c2c1,12.5
3,COc1ccc2nc(C)cc(-n3cc(CN4CCC(c5ccccc5)CC4)nn3)c2c1,12.5
4,COc1ccc2nc(C)cc(-n3cc(CN4CCN(C)CC4)nn3)c2c1,6.25

# Test system: Aspergillus flavus
# Assay: Antifungal activity against Aspergillus flavus NCIM 524 after 3 to 4 days by serial plate dilution method
# Assay type: functional
# Conditions: not given
# How it was run: (§2)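 Sabouraud agar made from peptone, glucose and agar in water, pH 5.7. Fungal spores suspended in normal saline and used to lawn the plates, which were dried 1 h at 37 °C. Wells punched and compounds added in DMSO, with a DMSO solvent control. Triplicate plates held at 37 °C for 3–4 days. Read-out is inhibition zone diameter.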
row,Structure (SMILES),diameter of the inhibition zone (DIZ) [mm]
1,COc1ccc2nc(C)cc(-n3cc(CN4CCCC4)nn3)c2c1,11
2,COc1ccc2nc(C)cc(-n3cc(CN4CCCCC4)nn3)c2c1,10
3,COc1ccc2nc(C)cc(-n3cc(CN4CCC(c5ccccc5)CC4)nn3)c2c1,<10
4,COc1ccc2nc(C)cc(-n3cc(CN4CCN(C)CC4)nn3)c2c1,16

# Same assay, conditions: Aspergillus flavus, NCIM 524
row,Structure (SMILES),MIC [µg/mL]
1,COc1ccc2nc(C)cc(-n3cc(CN4CCCC4)nn3)c2c1,12.5
2,COc1ccc2nc(C)cc(-n3cc(CN4CCCCC4)nn3)c2c1,12.5
3,COc1ccc2nc(C)cc(-n3cc(CN4CCC(c5ccccc5)CC4)nn3)c2c1,50
4,COc1ccc2nc(C)cc(-n3cc(CN4CCN(C)CC4)nn3)c2c1,6.25

# Test system: Aspergillus fumigatus
# Assay: Antifungal activity against Aspergillus fumigatus NCIM 902 after 3 to 4 days by serial plate dilution method
# Assay type: functional
# Conditions: not given
# How it was run: as §2
row,Structure (SMILES),diameter of the inhibition zone (DIZ) [mm]
1,COc1ccc2nc(C)cc(-n3cc(CN4CCCC4)nn3)c2c1,10
2,COc1ccc2nc(C)cc(-n3cc(CN4CCCCC4)nn3)c2c1,10
3,COc1ccc2nc(C)cc(-n3cc(CN4CCC(c5ccccc5)CC4)nn3)c2c1,<10
4,COc1ccc2nc(C)cc(-n3cc(CN4CCN(C)CC4)nn3)c2c1,18

# Same assay, conditions: Aspergillus fumigatus, NCIM 902
row,Structure (SMILES),MIC [µg/mL]
1,COc1ccc2nc(C)cc(-n3cc(CN4CCCC4)nn3)c2c1,12.5
2,COc1ccc2nc(C)cc(-n3cc(CN4CCCCC4)nn3)c2c1,12.5
3,COc1ccc2nc(C)cc(-n3cc(CN4CCC(c5ccccc5)CC4)nn3)c2c1,50
4,COc1ccc2nc(C)cc(-n3cc(CN4CCN(C)CC4)nn3)c2c1,6.25

# Test system: Talaromyces marneffei
# Assay: Antifungal activity against recultured Penicillium marneffei after 3 to 4 days by serial plate dilution method
# Assay type: functional
# Conditions: not given
# How it was run: as §2
row,Structure (SMILES),diameter of the inhibition zone (DIZ) [mm]
1,COc1ccc2nc(C)cc(-n3cc(CN4CCCC4)nn3)c2c1,10
2,COc1ccc2nc(C)cc(-n3cc(CN4CCCCC4)nn3)c2c1,12
3,COc1ccc2nc(C)cc(-n3cc(CN4CCC(c5ccccc5)CC4)nn3)c2c1,<10
4,COc1ccc2nc(C)cc(-n3cc(CN4CCN(C)CC4)nn3)c2c1,16

# Same assay, conditions: Talaromyces marneffei
row,Structure (SMILES),MIC [µg/mL]
1,COc1ccc2nc(C)cc(-n3cc(CN4CCCC4)nn3)c2c1,12.5
2,COc1ccc2nc(C)cc(-n3cc(CN4CCCCC4)nn3)c2c1,12.5
3,COc1ccc2nc(C)cc(-n3cc(CN4CCC(c5ccccc5)CC4)nn3)c2c1,50
4,COc1ccc2nc(C)cc(-n3cc(CN4CCN(C)CC4)nn3)c2c1,6.25

# Test system: Trichophyton mentagrophytes
# Assay: Antifungal activity against recultured Trichophyton mentagrophytes after 3 to 4 days by serial plate dilution method
# Assay type: functional
# Conditions: not given
# How it was run: as §2
row,Structure (SMILES),diameter of the inhibition zone (DIZ) [mm]
1,COc1ccc2nc(C)cc(-n3cc(CN4CCCC4)nn3)c2c1,12
2,COc1ccc2nc(C)cc(-n3cc(CN4CCCCC4)nn3)c2c1,10
3,COc1ccc2nc(C)cc(-n3cc(CN4CCC(c5ccccc5)CC4)nn3)c2c1,<10
4,COc1ccc2nc(C)cc(-n3cc(CN4CCN(C)CC4)nn3)c2c1,14

# Same assay, conditions: Trichophyton mentagrophytes
row,Structure (SMILES),MIC [µg/mL]
1,COc1ccc2nc(C)cc(-n3cc(CN4CCCC4)nn3)c2c1,12.5
2,COc1ccc2nc(C)cc(-n3cc(CN4CCCCC4)nn3)c2c1,12.5
3,COc1ccc2nc(C)cc(-n3cc(CN4CCC(c5ccccc5)CC4)nn3)c2c1,50
4,COc1ccc2nc(C)cc(-n3cc(CN4CCN(C)CC4)nn3)c2c1,6.25

# Test system: Candida albicans
# Assay: Antifungal activity against Candida albicans after 3 to 4 days by serial plate dilution method
# Assay type: functional
# Conditions: not given
# How it was run: as §2
row,Structure (SMILES),diameter of the inhibition zone (DIZ) [mm]
1,COc1ccc2nc(C)cc(-n3cc(CN4CCCC4)nn3)c2c1,10
2,COc1ccc2nc(C)cc(-n3cc(CN4CCCCC4)nn3)c2c1,10
3,COc1ccc2nc(C)cc(-n3cc(CN4CCC(c5ccccc5)CC4)nn3)c2c1,<10
4,COc1ccc2nc(C)cc(-n3cc(CN4CCN(C)CC4)nn3)c2c1,14

# Same assay, conditions: Candida albicans
row,Structure (SMILES),MIC [µg/mL]
1,COc1ccc2nc(C)cc(-n3cc(CN4CCCC4)nn3)c2c1,12.5
2,COc1ccc2nc(C)cc(-n3cc(CN4CCCCC4)nn3)c2c1,12.5
3,COc1ccc2nc(C)cc(-n3cc(CN4CCC(c5ccccc5)CC4)nn3)c2c1,50
4,COc1ccc2nc(C)cc(-n3cc(CN4CCN(C)CC4)nn3)c2c1,6.25
